pIC50: −log10 of the molar value.

22 compounds from ChEMBL document CHEMBL1125559, “Analogues of platelet activating factor. 7. Bis-aryl amide and bis-aryl urea receptor antagonists of PAF” (J Med Chem, 1992) can be followed below.

Data set [1] concerns Mus musculus. The data set is described as follows: Compound was evaluated for PAF-induced lethality in mouse (intraperitoneally at a dose of 1.0 mg/kg in saline 0.5 hr before lethal intravenous PAF challenge 75-150 mg/kg). Type of data set: ADME, organism-based. Also noted: dose 1 mg/kg, route intraperitoneal. As to conditions: in vivo. The procedure, abridged:
(§1)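 Female Swiss-Webster mice (20-25 g) received test compound ip in saline (10 mL/Kg); controls got saline alone. The PAF dose was chosen daily from small pilot groups. Survival was scored at 1.5 h and recorded as dead/total.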

Data set [2] concerns Mus musculus. The data set is described as follows: Compound was evaluated for PAF-induced lethality in mouse (intraperitoneally at a dose of 1.0 mg/kg in saline 0.5 hr before lethal intravenous PAF challenge 75-150 mg/kg); 8/13. In kind it is ADME, organism-based. More on the design: dose 1 mg/kg, route intravenous. As to conditions: in vivo. The procedure, abridged: as §1

The species named for data set [3] is Oryctolagus cuniculus. The data set is described as follows: Concentration required to inhibit PAF (5*10e-8 M) induced platelet aggregation in rabbit platelet rich plasma(PRP) by 50%. In kind it is functional, organism-based. The procedure, abridged: (§2)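 Rabbit PRP came from blood spun at 800 rpm for 15 min at room temperature, with platelet counts of 350 000–550 000/µL. PRP was equilibrated 1–2 min at 37 °C in an aggregometer. It was preincubated 5 min with test compound (final 10^-8 to 10^-5 M; methanol stock diluted in saline) or saline, then challenged with L-C16-PAF. IC50 was taken from concentration–response curves of aggregation magnitude and averaged over separate determinations.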

Data set [4] deals with Mus musculus. The data set is described as follows: Compound was evaluated for PAF-induced lethality in mouse (intraperitoneally at a dose of 1.0 mg/kg in saline 0.5 hr before lethal intravenous PAF challenge 75-150 mg/kg); 2/10. In kind it is ADME, organism-based. Also noted: dose 1 mg/kg. As to conditions: in vivo. The procedure, abridged: as §1
Data set [5] deals with Mus musculus. Description: Compound was evaluated for PAF-induced lethality in mouse (intraperitoneally at a dose of 1.0 mg/kg in saline 0.5 hr before lethal intravenous PAF challenge 75-150 mg/kg); 4/12. More on the design: dose 1 mg/kg. As to conditions: in vivo. Type of data set: ADME, organism-based. The procedure, abridged: as §1
Data set [6] has as its system Mus musculus. Description: Compound was evaluated for PAF-induced lethality in mouse (intraperitoneally at a dose of 1.0 mg/kg in saline 0.5 hr before lethal intravenous PAF challenge 75-150 mg/kg); 12/39. Type of data set: ADME, organism-based. Also noted: dose 1 mg/kg. As to conditions: in vivo. The procedure, abridged:
as §1

Data set [7] concerns Mus musculus. The data set is described as follows: Compound was evaluated for PAF-induced lethality in mouse (intraperitoneally at a dose of 1.0 mg/kg in saline 0.5 hr before lethal intravenous PAF challenge 75-150 mg/kg); 5/12. Type of data set: ADME, organism-based. As to conditions: in vivo. More on the design: dose 1 mg/kg, route intravenous. The procedure, abridged:
as §1

Data set [8] deals with Mus musculus. Description: Compound was evaluated for PAF-induced lethality in mouse (intraperitoneally at a dose of 1.0 mg/kg in saline 0.5 hr before lethal intravenous PAF challenge 75-150 mg/kg); 11/15. Type of data set: ADME, organism-based. As to conditions: in vivo. More on the design: dose 1 mg/kg. The procedure, abridged:
as §1

Data set [9] relates to Mus musculus. Description: Compound was evaluated number of mouse dead out of total (intraperitoneally at a dose of 1.0 mg/kg in saline 0.5 hr before lethal intravenous PAF challenge 75-150 mg/kg)''; 6/12. In kind it is ADME, organism-based. Also noted: dose 1 mg/kg, route intravenous. As to conditions: in vivo. The procedure, abridged:
as §1

Data set [10] is filed under the species Oryctolagus cuniculus. The data set is described as follows: Concentration required to inhibit PAF (5*10e-8 M) induced platelet aggregation in rabbit platelet rich plasma(PRP) by 50% at 10 uM. Type of data set: functional.
The species entered for data set [11] is Oryctolagus cuniculus. The data set is described as follows: Concentration required to inhibit PAF (5*10e-7 M) induced platelet aggregation in rabbit platelet rich plasma(PRP) by 50%. Type of data set: functional, organism-based. The method, boiled down:
as §2

For data set [12], the system named is Mus musculus. Description: Compound was evaluated for PAF-induced lethality in mouse (intraperitoneally at a dose of 1.0 mg/kg in saline 0.5 h before lethal intravenous PAF challenge 75-150 mg/kg); 12/14. As to conditions: in vivo. More on the design: dose 1 mg/kg. In kind it is ADME, organism-based. The method, boiled down: as §1

The compound `CCCCCCCCCCCCCCOc1ccc(CN(C(=O)NC)c2cccc(C[n+]3csc(C)c3)c2)cc1.[Br-]` returned a Lethality in data set [1] of 62%. Further, the Dead/total in [2] was found to be 8. Further, in [3], the pIC50 is 6.28. Turning to `CCCCCCCCCCCCCCCCOc1ccc(CC(=O)Nc2cccc(C[n+]3csc(C)c3)c2)cc1`, in data set [3], the pIC50 was 5.28. Consider `CCCCCCCCCCCCCCOc1cccc(OP(=O)([O-])Oc2cccc(C[n+]3csc(C)c3)c2)c1C(=O)OC`, for which, in data set [1], the Lethality is 15%. `COc1cc([C@H]2CC[C@H](c3cc(OC)c(OC)c(OC)c3)O2)cc(OC)c1OC` showed a pIC50 in data set [3] of 5.80. Same read-out and setting: next, `CCCCCCCCCCCCCCOc1cc(CN(C(C)=O)c2cccc(C[n+]3csc(C)c3)c2)cc(OC)c1`: 6.02. In data set [1], `CCCCCCCCCCCCCCOc1c(C)cccc1CN(C(C)=O)c1cccc(C[n+]2csc(C)c2)c1.[Br-]` yielded a Lethality of 20%. The compound further displayed a Dead/total in data set [4] of 2. The compound further gave a pIC50 in data set [3] of 5.49.

Turning to `CCCCCCCCCCCCCCOc1c(C)cc(CN(C(C)=O)c2cccc(C[n+]3csc(C)c3)c2)cc1C`, in data set [3], the pIC50 was 6.15. In turn, `CCCCCCCCCCCCCCOc1cc(CN(C(C)=O)c2cccc(C[n+]3csc(C)c3)c2)ccc1OC.[Br-]` yielded a Lethality in data set [1] of 27%. This compound also yielded a Dead/total in [5] of 4. In data set [3], the pIC50 was 6.43.

In data set [1], `CCCCCCCCCCCCCCOc1ccc(CNC(=O)c2ccc(C[n+]3csc(C)c3)cc2)cc1.[Br-]` showed a Lethality of 31%. In addition, the Dead/total in [6] worked out at 12. Besides, the pIC50 in data set [3] is 5.54.

`CCCCCCCCCCCCCCCCOc1ccc(OCC(=O)Nc2cccc(C[n+]3csc(C)c3)c2)cc1` had a pIC50 in data set [3] of 5.30. On the same count and under the same terms, for `CCCCCCCCCCCCCCOc1ccc(N(Cc2cccc(C[n+]3csc(C)c3)c2)C(C)=O)cc1` the value was 6.00. `CCCCCCCCCCCCCCOc1ccc(CNc2cccc(C[n+]3csc(C)c3)c2)cc1.[Br-]` yielded a Lethality in data set [1] of 42%. In addition, the Dead/total in [7] was found to be 5. This compound gave a negative logarithm of the IC50 (pIC50) in [3] of 5.15.

`CCCCCCCCCCCCCCOc1cccc(CN(C(C)=O)c2cccc(C[n+]3csc(C)c3)c2)c1` showed a pIC50 in [3] of 6.13. Same read-out and setting: for `CCCCCCCCCCCCCCOc1ccc(CNC(=O)c2cccc(C[n+]3csc(C)c3)c2)cc1OC` the value was 6.02.

For the compound `CCCCCCCCCCCCCCOc1cc(OC)ccc1CN(C(C)=O)c1cccc(C[n+]2csc(C)c2)c1.[Br-]`, the Lethality in data set [1] was 73%. For the same compound, the Dead/total in data set [8] came out at 11. Further, the pIC50 in [3] was 5.85.

In the case of `CCCCCCCCCCCCCCOc1ccc(CN(C(C)=O)c2cccc(C[n+]3csc(C)c3)c2)cc1OC`, in data set [3], the pIC50 was 6.49. The compound `CCCCCCCCCCCCCCOc1cccc(C(=O)Nc2cccc(C[n+]3csc(C)c3)c2)c1` gave a pIC50 in data set [3] of 5.38.

On to `CCCCCCCCCCCCCCOc1ccc(CC(=O)Nc2cccc(C[n+]3csc(C)c3)c2)cc1.[Br-]`, for which the Lethality in [1] was 50%. This compound also gave a Dead/total in data set [9] of 6. The pIC50 in [3] was 6.51. Consider `CCCCCCCCCCCCCCOc1cc(CNC(=O)c2cccc(C[n+]3csc(C)c3)c2)cc(OC)c1.[Br-]`, for which the Inhibition in data set [10] worked out at 43%.

In turn, `CCCCCCCCCCCCCCOc1ccc(CCN(C(C)=O)c2cccc(C[n+]3csc(C)c3)c2)cc1` showed a pIC50 in data set [11] of 5.37.

As for `CCCCCCCCCCCCCCOc1cc(CN(C(C)=O)c2cccc(C[n+]3csc(C)c3)c2)ccc1C.[Br-]`, the Lethality in data set [1] is on record as 86%. In data set [12], this compound gave a Dead/total of 12. The negative logarithm of the IC50 (pIC50) in [3] was 5.17. In turn, `Cc1nnc2n1-c1sc(CCC(=O)N3CCOCC3)cc1C(c1ccccc1Cl)=NC2` [APAFANT] gave a pIC50 in [3] of 6.47.
